Data published in the M2OR odorant receptor database.
Positions count from the first letter of the chain named.

Key:
Settings in all cases: stereoisomer not certain
[1] = molecular target: T1, OR6S1 (Homo sapiens) (UniProt Q8NH40)
T1 sequence (whole entry): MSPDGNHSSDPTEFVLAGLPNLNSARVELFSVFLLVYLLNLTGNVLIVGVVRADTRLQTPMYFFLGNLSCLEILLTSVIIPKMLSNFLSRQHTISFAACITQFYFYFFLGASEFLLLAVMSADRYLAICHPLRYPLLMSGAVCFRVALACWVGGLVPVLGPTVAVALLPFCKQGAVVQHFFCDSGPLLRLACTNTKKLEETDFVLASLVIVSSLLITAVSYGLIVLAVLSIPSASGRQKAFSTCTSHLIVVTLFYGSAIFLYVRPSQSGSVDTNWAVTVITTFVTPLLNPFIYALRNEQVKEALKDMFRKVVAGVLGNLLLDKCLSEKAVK
Method in brief: (§1)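 Whether a receptor–molecule pair is responsive (active) rests on the original authors' judgment that its measured signal was statistically different from baseline. Pairs without that judgment are non-responsive (inactive). Sources used varied assay methods, commonly transient luciferase assays in mammalian cell lines.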

[2] = molecular target: T2, OR6T1 (Homo sapiens) (UniProt Q8NGN1)
T2 sequence (whole entry): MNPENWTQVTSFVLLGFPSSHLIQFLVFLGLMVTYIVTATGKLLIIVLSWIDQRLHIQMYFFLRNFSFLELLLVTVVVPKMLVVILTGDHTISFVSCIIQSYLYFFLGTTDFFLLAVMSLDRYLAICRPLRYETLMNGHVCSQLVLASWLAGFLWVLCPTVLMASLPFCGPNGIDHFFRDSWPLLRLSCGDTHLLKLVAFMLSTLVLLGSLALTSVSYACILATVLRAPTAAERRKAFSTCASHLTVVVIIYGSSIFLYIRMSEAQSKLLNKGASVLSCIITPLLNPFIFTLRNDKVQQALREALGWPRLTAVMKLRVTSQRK
Method in brief: as §1

[3] = molecular target: T3, OR6V1 (Homo sapiens) (UniProt Q8N148)
T3 sequence (whole entry): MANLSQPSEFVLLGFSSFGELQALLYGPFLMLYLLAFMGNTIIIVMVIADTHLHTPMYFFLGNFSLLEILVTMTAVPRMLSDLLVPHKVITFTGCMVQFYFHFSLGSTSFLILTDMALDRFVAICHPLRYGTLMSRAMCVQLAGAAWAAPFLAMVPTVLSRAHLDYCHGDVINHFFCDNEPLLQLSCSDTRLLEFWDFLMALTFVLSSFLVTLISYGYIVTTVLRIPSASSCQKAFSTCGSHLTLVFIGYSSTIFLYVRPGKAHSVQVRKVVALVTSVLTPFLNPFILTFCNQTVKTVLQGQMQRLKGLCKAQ
Method in brief: as §1

[4] = molecular target: T4, OR6X1 (Homo sapiens) (UniProt Q8NH79)
T4 sequence (whole entry): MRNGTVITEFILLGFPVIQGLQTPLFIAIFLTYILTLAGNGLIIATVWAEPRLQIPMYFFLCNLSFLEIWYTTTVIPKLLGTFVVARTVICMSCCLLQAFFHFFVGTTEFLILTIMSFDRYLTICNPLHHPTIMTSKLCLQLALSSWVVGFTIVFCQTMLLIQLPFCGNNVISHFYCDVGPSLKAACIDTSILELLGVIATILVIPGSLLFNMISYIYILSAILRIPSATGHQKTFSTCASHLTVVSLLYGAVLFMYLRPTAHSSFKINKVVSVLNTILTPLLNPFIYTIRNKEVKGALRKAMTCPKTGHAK
Method in brief: as §1

[5] = molecular target: T5, OR6Y1 (Homo sapiens) (UniProt Q8NGX8)
T5 sequence (whole entry): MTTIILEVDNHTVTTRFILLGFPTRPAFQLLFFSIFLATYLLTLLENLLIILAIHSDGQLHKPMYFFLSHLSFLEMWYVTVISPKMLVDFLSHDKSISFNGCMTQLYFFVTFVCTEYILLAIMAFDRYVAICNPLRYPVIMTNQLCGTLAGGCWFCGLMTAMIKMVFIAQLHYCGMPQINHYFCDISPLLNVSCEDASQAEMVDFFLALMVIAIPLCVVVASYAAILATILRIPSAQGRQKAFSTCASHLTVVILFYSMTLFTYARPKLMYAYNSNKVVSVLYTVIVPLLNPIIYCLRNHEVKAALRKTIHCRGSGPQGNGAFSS
Method in brief: as §1

[6] = molecular target: T6, OR7A10 (Homo sapiens) (UniProt O76100)
T6 sequence (whole entry): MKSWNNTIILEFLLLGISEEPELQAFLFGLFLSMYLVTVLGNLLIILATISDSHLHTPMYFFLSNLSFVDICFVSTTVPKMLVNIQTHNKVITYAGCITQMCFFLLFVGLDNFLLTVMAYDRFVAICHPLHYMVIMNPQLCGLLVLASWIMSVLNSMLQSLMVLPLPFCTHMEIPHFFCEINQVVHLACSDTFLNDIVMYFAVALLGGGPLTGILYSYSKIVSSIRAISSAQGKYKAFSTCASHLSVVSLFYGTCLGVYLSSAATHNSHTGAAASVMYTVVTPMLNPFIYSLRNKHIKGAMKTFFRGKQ
Method in brief: as §1

[7] = molecular target: T7, OR7A17 (Homo sapiens) (UniProt O14581)
T7 sequence (whole entry): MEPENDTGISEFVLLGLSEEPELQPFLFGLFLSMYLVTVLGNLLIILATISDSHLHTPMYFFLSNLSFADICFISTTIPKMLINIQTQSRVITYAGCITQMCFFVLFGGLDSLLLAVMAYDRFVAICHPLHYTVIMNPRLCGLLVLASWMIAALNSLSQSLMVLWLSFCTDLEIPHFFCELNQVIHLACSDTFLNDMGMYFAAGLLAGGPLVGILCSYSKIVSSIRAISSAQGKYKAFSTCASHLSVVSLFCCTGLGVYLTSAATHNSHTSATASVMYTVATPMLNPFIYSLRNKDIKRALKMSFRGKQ
Method in brief: as §1

[8] = molecular target: T8, OR7A5 (Homo sapiens) (UniProt Q15622)
T8 sequence (whole entry): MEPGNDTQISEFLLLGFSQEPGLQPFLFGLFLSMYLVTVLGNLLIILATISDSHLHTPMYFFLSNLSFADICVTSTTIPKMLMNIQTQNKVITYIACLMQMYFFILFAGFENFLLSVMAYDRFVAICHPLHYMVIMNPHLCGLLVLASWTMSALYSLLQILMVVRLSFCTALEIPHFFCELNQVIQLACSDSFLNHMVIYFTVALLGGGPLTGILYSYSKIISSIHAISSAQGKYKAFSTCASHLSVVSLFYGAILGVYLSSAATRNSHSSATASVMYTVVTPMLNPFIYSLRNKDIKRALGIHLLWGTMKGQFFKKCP
Method in brief: as §1

[9] = molecular target: T9, OR7C1 (Homo sapiens) (UniProt O76099)
T9 sequence (whole entry): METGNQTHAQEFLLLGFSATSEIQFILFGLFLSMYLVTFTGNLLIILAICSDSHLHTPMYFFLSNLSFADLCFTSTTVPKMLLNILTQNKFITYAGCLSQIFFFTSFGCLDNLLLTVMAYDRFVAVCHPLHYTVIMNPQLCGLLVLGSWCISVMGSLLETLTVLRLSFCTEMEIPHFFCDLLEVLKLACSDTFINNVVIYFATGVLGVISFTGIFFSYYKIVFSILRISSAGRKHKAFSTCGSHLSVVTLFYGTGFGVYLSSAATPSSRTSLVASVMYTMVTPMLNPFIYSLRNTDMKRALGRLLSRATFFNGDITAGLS
Method in brief: as §1

[10] = molecular target: T10, OR7C2 (Homo sapiens) (UniProt O60412)
T10 sequence (whole entry): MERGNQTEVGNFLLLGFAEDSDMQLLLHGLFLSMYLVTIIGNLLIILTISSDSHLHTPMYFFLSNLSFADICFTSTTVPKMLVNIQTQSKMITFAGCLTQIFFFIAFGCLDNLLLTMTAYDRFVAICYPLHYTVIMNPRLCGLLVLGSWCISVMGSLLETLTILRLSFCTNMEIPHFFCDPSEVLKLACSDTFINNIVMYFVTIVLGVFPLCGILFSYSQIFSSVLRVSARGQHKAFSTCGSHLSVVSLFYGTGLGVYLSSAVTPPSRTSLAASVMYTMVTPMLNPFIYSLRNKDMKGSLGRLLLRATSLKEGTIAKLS
Method in brief: as §1

[11] = molecular target: T11, OR7D2 (Homo sapiens) (UniProt Q96RA2)
T11 sequence (whole entry): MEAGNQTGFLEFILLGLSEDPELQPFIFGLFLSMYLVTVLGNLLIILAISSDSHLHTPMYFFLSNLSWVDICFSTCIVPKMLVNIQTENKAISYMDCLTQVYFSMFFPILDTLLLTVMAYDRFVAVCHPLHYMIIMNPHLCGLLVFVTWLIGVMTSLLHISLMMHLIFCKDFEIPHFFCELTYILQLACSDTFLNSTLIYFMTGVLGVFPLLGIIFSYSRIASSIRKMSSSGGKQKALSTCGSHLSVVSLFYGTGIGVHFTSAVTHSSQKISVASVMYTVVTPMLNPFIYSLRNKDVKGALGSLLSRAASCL
Method in brief: as §1

[12] = molecular target: T12, OR7D4 (Homo sapiens) (UniProt Q8NG98)
T12 sequence (whole entry): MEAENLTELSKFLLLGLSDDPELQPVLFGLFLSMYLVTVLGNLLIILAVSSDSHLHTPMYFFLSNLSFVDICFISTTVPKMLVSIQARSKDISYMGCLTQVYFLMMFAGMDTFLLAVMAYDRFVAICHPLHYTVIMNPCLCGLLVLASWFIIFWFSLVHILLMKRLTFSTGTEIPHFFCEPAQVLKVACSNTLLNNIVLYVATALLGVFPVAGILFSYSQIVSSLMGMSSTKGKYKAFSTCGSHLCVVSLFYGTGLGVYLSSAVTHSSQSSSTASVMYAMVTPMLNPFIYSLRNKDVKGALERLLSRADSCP
Method in brief: as §1

[13] = molecular target: T13, OR7E24 (Homo sapiens) (UniProt Q6IFN5)
T13 sequence (whole entry): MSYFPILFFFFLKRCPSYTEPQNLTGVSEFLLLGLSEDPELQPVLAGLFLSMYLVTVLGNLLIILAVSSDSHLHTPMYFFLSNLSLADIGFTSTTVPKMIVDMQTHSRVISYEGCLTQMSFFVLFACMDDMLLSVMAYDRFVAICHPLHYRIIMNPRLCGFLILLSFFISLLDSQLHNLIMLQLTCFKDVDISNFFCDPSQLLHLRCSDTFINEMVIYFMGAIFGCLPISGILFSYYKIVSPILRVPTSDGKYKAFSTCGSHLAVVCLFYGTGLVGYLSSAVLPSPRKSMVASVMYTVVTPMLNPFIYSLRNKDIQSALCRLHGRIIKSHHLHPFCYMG
Method in brief: as §1

[14] = molecular target: T14, OR7G1 (Homo sapiens) (UniProt Q8NGA0)
T14 sequence (whole entry): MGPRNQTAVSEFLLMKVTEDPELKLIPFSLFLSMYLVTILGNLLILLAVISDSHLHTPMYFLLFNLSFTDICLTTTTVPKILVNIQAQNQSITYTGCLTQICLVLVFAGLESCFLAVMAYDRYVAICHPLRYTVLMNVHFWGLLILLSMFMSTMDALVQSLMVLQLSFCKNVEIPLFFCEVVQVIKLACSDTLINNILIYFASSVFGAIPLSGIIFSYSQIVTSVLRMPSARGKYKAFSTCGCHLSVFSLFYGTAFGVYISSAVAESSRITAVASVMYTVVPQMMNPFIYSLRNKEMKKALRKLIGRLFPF
Method in brief: as §1

[15] = system: T15, OR6S1 T42I V156I
T15 sequence (whole entry): T1 sequence (whole entry) with T42I, V156I
Method in brief: as §1

[16] = system: T16, OR6T1 N2D
T16 sequence (whole entry): T2 sequence (whole entry) with N2D
Method in brief: as §1

[17] = system: T17, OR7A5 M81I
T17 sequence (whole entry): T8 sequence (whole entry) with M81I
Method in brief: as §1

[18] = system: T18, OR7C1 V126I E171K
T18 sequence (whole entry): T9 sequence (whole entry) with V126I, E171K
Method in brief: as §1

[19] = system: T19, OR7D4 R88W
T19 sequence (whole entry): T12 sequence (whole entry) with R88W
Method in brief: as §1

[20] = system: T20, OR7D4
T20 sequence (whole entry): T12 sequence (whole entry) with R88W, T133M
Method in brief: as §1

Measured: odorant receptor agonist call;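 note: active if original authors judged signal statistically different from baseline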

CCC(S)C(C)CO (stereo unspecified)
not listed: [15] | [16] | [17] | [18] | [19] | [20]
inactive: all other assays above

CCC1OC(=O)C(O)=C1C (stereo unspecified)
inactive: all assays above

CCCCCC(S)C(C)CO (stereo unspecified)
not listed: [15] | [16] | [17] | [18] | [19] | [20]
inactive: all other assays above

CC(=O)c1c(C)c([N+](=O)[O-])c(C(C)(C)C)c([N+](=O)[O-])c1C
not listed: [15] | [16] | [17] | [18] | [19] | [20]
inactive: all other assays above

CCCCCC(=O)C(C)C(C)=O (stereo unspecified)
not listed: [15] | [16] | [17] | [18] | [19] | [20]
inactive: all other assays above

CCC1OC(C)=C(O)C1=O (stereo unspecified)
inactive: all assays above

CC1=C(O)C(=O)OC1C (stereo unspecified)
inactive: all assays above

CC1=C(O)C(=O)C(C)O1 (stereo unspecified)
inactive: all assays above
